14-3-3 Bad PPI – disrupts binding of bovine 14-3-3 zeta to phospho-Bad peptide. P63103. TR-FRET 14-3-3zeta/Dy647-pBad peptide displacement, 1 h. inhibition, % at 21.7 µM. hit rate 0.71% among 220,000. AID 781;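 active = inhibition above about 70%, limit read from the data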;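 note: 0% = full 14-3-3 plus peptide FRET controls and 100% = background without 14-3-3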
Target sequence (P63103 whole entry, looked up): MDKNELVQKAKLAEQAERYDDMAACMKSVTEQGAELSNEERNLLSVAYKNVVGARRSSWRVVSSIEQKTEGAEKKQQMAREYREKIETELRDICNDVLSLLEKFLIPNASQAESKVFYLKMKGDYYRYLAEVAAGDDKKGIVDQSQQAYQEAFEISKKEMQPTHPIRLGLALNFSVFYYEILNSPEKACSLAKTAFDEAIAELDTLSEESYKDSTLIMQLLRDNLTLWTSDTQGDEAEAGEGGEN
NCF1 inh – inhibitors of human p47phox binding. hit rate 0.53% among 220,000. p47phox/p22phox peptide binding, fluorescence polarization, 2 h. inhibition, % at 24.7 µM. P14598;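 active = inhibition above about 30%, limit read from the data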;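 note: 0% = p47phox with labelled peptide and 100% = labelled peptide alone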
RBBP9 inhibitor – human RBBP9 hydrolase inhibition; hit rate 0.2% among 220,000; O75884; recombinant RBBP9, FP-Rh probe fluorescence polarization; AID 1515; inhibition, % at 7.94 µM;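 active = inhibition above the campaign mean of all tested compounds plus 3 SD, cut at about 14% in these data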;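 note: plate controls were DMSO wells with RBBP9 for no effect and wells lacking RBBP9 protein for full effect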
Target sequence (O75884 whole entry, looked up): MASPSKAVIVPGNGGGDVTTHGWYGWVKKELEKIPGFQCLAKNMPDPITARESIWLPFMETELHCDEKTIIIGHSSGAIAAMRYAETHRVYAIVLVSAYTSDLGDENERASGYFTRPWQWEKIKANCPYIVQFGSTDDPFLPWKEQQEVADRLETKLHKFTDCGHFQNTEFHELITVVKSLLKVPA
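System: RBBP9 protein / Quantity: 2.5 µM RBBP9 dispensing solution, before mixing / Also added: Serine-hydrolase probe FP-Rh, 375 nM pre-mixing / Dosing: 7.94 µM single dose, 0.794% DMSO / Timing: enzyme-compound preincubation 30 min, then probe labeling 45 min, 25 °C / Signal: FP readout at 525/598 nm / Controls: DMSO-treated enzyme wells and wells lacking RBBP9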
ROMK mod – modulators of human ROMK potassium channel | Tet-inducible ROMK, thallium flux fluorescence; actives lie on both sides | B-score at 10 µM | AID 1918 | hit rate 2% among 130,000;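 active = signal ratio slope over the read window, or its plate-corrected B-score, at least 3 SD from the plate mean, either direction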;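 note: B-score of the F/F0 ratio slope over 7 to 12 s after thallium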
WT yeast gro inh – growth inhibition of WT yeast, mitochondrial fusion screen; mitochondrial fusion phenotypic screen, WT strain; inhibition, % at 10 µM; hit rate 2.1% among 190,000; AID 1362; in the data active = inhibition above about 58%; tested in S. cerevisiae
KCC2 mod – KCC2 (human) Cl- transport modulation | KCC2 cells, thallium flux FluoZin-2 fluorescence | B-score of Tl+ flux slope (higher = more flux/activation; lower = inhibition) at 10 µM | hit rate 2.2% among 190,000 | AID 1456;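 active = thallium flux slope and its plate-corrected score both differing from the plate sample mean at a set confidence after two filtering rounds, in either direction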;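 note: slope of fluorescence scaled to starting intensity during 10 to 20 s after thallium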
KCC2 secondary – KCC2 (human) modulation, secondary assay; shares compounds with KCC2 mod; HEK293-KCC2, thallium flux, FluoZin2 fluorescence; hits give high values; normalised thallium flux (F/F0 slope) at 10 µM; hit rate 15% among 3,700; AID 1713;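 active = thallium flux slope above the same plate's solvent-only control mean plus 3 SD; inconclusive = the two replicate wells disagree; inactive = no significant difference from solvent-only control wells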
KCC2 bumet counter – thallium flux persisting under bumetanide in KCC2 cells, counter-screen secondary assay. shares compounds with KCC2 mod. HEK293-KCC2 + bumetanide/ouabain, thallium flux FluoZin2; hits give high values. normalized thallium flux at 10 µM. hit rate 49% among 3,700;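 active = thallium entry rate above the same plate's blocked-transporter control wells by more than 3 SD; inconclusive = the two repeat wells disagree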;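 note: raw slope of fluorescence over initial fluorescence between 10 and 20 s after thallium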
KCC2 secondary2 – confirmation of human KCC2 transport modulators | shares compounds with KCC2 mod | normalized thallium flux at 10 µM | HEK293-KCC2, thallium flux FluoZin2 fluorescence; actives lie on both sides; F/F0 rise rate, 10–20 s post-thallium | hit rate 23% among 3,700;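 active = thallium flux slope more than 3 SD above or below the plate's solvent-only control mean, mostly below; inconclusive = the two repeat wells disagreed; inactive = no significant shift from solvent-only controls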;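 note: raw slope with 0.1% DMSO as baseline and bumetanide as block control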
HEK counter1 – acts in parental HEK cells, KCC2 counter-screen; hit rate 46% among 3,700; thallium flux rate (normalised fluorescence) at 10 µM; shares compounds with KCC2 mod; HEK293 parental cells, thallium flux FluoZin2, ouabain; baseline-ratio fluorescence slope, 10–20 s after thallium;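 active = thallium flux rate significantly above the same plate's solvent-only control wells, beyond their mean plus 3 SD; inconclusive = the two replicate wells gave conflicting results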
KCC2 retest ouab – confirmation of human KCC2 modulators with ouabain | shares compounds with KCC2 mod | HEK293-KCC2, thallium flux FluoZin2 fluorescence; bidirectional: low = inhibitor, high = activator | raw Tl+ flux slope (below DMSO = inhibition, above = activation) at 10 µM | hit rate 48% among 3,700 | AID 1717;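 active = thallium flux slope beyond 3 SD from same-plate DMSO control mean in most replicates, usually higher, sometimes lower; inconclusive = repeat tests gave conflicting results; inactive = no significant difference from controls in most replicates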;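 note: slope of initial-normalized fluorescence between seconds 10 and 20 after thallium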
HEK293 Tl flux2 – parental HEK flux effect, counter-screen 2 | shares compounds with KCC2 mod | HEK293 parental, thallium flux FluoZin-2 fluorescence slope | thallium flux slope at 10 µM | hit rate 33% among 3,700;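 active = thallium flux slope above the same plate's solvent-control mean plus 3 SD in both duplicate wells; inconclusive = duplicate wells that disagreed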;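 note: run without ouabain in cells lacking the KCC2 cotransporter; slope of fluorescence scaled to its starting value between 10 and 20 s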
Numbers without * were called inactive. An excerpt weighted towards active compounds, which were near 5.8% of everything screened.

For c1ccc(CCc2nn3c(Cc4ccccc4)nnc3s2)cc1 the results were 14-3-3 Bad PPI 5.6, NCF1 inh -4.1, RBBP9 inhibitor -8.8, WT yeast gro inh -18.1, KCC2 mod -2.72*, KCC2 secondary 0.00728, KCC2 bumet counter 0.00624, KCC2 secondary2 0.0319, HEK counter1 0.00654, KCC2 retest ouab 0.0177* and HEK293 Tl flux2 0.0106.
For CCOC(=O)c1cnc(SCCN2CCOCC2)nc1N the results were 14-3-3 Bad PPI -7.8, NCF1 inh 3.7, RBBP9 inhibitor 11.0, ROMK mod 0.913, WT yeast gro inh 10.1 and KCC2 mod 0.0669.
Screening O=C(c1ccc2c3n(nc2c1)-c1ccccc1CO3)N1CCCCC1 returned 14-3-3 Bad PPI -3.7, NCF1 inh -17.9, KCC2 mod -2.53*, KCC2 secondary 0.00695, KCC2 bumet counter inconclusive, KCC2 secondary2 0.0324, HEK counter1 0.00763, KCC2 retest ouab 0.0197 and HEK293 Tl flux2 0.00981.
`Cc1ccc(C(=O)O)cc1NC(=O)CSc1ncnc2sc3c(c12)CCC3` gave 14-3-3 Bad PPI -11.6, NCF1 inh -4.6, RBBP9 inhibitor -10.1, KCC2 mod 10.4*, KCC2 secondary 0.00689, KCC2 bumet counter 0.0156*, KCC2 secondary2 0.0364, HEK counter1 0.0165*, KCC2 retest ouab 0.0254* and HEK293 Tl flux2 0.0179*.
COC(=O)CN(c1cc([N+](=O)[O-])ccc1OC)S(C)(=O)=O was read as 14-3-3 Bad PPI 4.2, NCF1 inh -6.1, RBBP9 inhibitor -3.8, ROMK mod 0.0506, WT yeast gro inh 7.2 and KCC2 mod 0.62.
Screening O=C(c1cccc(S(=O)(=O)NCc2ccccc2)c1)N1CCN(Cc2ccccc2)CC1 returned 14-3-3 Bad PPI 2.1, NCF1 inh 19.8, RBBP9 inhibitor -6.9, ROMK mod -0.647, WT yeast gro inh -7.8, KCC2 mod -2.72*, KCC2 secondary 0.00732, KCC2 bumet counter 0.00613*, KCC2 secondary2 0.03, HEK counter1 0.00719, KCC2 retest ouab 0.0181 and HEK293 Tl flux2 0.011.
Screening NC(=O)C1CCN(C(=S)NCCc2ccccc2)CC1 returned 14-3-3 Bad PPI -9.8, NCF1 inh -5.4, RBBP9 inhibitor -7.0, ROMK mod 0.199, WT yeast gro inh -13.7, KCC2 mod 4.57*, KCC2 secondary 0.00651, KCC2 bumet counter 0.0052, KCC2 secondary2 0.0329, HEK counter1 0.00902, KCC2 retest ouab 0.0206 and HEK293 Tl flux2 0.0116.
For CCOC(=O)COc1ccc2c(=O)c(-c3ccccc3OC)coc2c1 the results were 14-3-3 Bad PPI -1.2, NCF1 inh -2.4, RBBP9 inhibitor -7.7, ROMK mod 0.0736, WT yeast gro inh -21.9 and KCC2 mod -0.0373.
`CCn1c(=O)c(=O)[nH]c2cc(C(=O)N3CCN(Cc4ccc5c(c4)OCO5)CC3)ccc21` gave 14-3-3 Bad PPI -9.0, NCF1 inh -22.0, RBBP9 inhibitor -4.6, ROMK mod -0.562, WT yeast gro inh -4.5 and KCC2 mod -0.0419.
Screening S=C(NCCc1ccccc1)NN=C1CCCCCC1 returned 14-3-3 Bad PPI -18.3, NCF1 inh -3.1, RBBP9 inhibitor -8.3, ROMK mod -0.0792, WT yeast gro inh 65.7*, KCC2 mod 9.4*, KCC2 secondary 0.00759, KCC2 bumet counter 0.016*, KCC2 secondary2 0.0354, HEK counter1 inconclusive, KCC2 retest ouab inconclusive and HEK293 Tl flux2 0.012.
O=C(NC(=S)NCc1ccco1)c1ccccc1 was read as 14-3-3 Bad PPI -4.8, NCF1 inh -6.5, RBBP9 inhibitor -3.0, ROMK mod -0.391, WT yeast gro inh 16.2, KCC2 mod 18.6*, KCC2 secondary inconclusive, KCC2 bumet counter 0.0364*, KCC2 secondary2 0.0345, HEK counter1 0.0146*, KCC2 retest ouab 0.0275 and HEK293 Tl flux2 0.0129*.
Screening COc1ccc(S(=O)(=O)N2CCc3ccccc32)cc1C(=O)NCCc1ccccn1 returned 14-3-3 Bad PPI -10.6, NCF1 inh -0.1, RBBP9 inhibitor -8.2, WT yeast gro inh -15.0 and KCC2 mod -1.01.
For O=C(NC(=S)NCc1ccccc1)c1ccccc1 the results were 14-3-3 Bad PPI -4.0, NCF1 inh -14.5, RBBP9 inhibitor 1.6, ROMK mod -0.106, WT yeast gro inh 25.2, KCC2 mod 22.2*, KCC2 secondary 0.00633, KCC2 bumet counter 0.036*, KCC2 secondary2 0.0427*, HEK counter1 0.0292*, KCC2 retest ouab 0.0378* and HEK293 Tl flux2 0.0299*.
`S=C(NC1CC1)NC1CCCc2ccccc21` (stereo not drawn) gave 14-3-3 Bad PPI 0.6, NCF1 inh -2.3, RBBP9 inhibitor -6.9, ROMK mod 0.933, WT yeast gro inh -1.7 and KCC2 mod 1.33.
For CCC(CC)NC(=O)c1oc2ccccc2c1COc1ccccc1 the results were 14-3-3 Bad PPI -3.8, NCF1 inh -5.1, RBBP9 inhibitor -5.7, WT yeast gro inh 37.7 and KCC2 mod 0.504.
S=c1[nH]cnc2scc(-c3ccc(Cl)cc3)c12 was read as 14-3-3 Bad PPI -8.0, NCF1 inh -7.5, RBBP9 inhibitor -8.3, KCC2 mod 181*, KCC2 secondary 0.0627*, KCC2 bumet counter 0.168*, KCC2 secondary2 0.0578*, HEK counter1 inconclusive, KCC2 retest ouab 0.117* and HEK293 Tl flux2 0.0624*.
`CC(C)C(NC(N)=O)C(=O)NC1CCCCC1` (stereo not drawn) gave 14-3-3 Bad PPI -6.3, NCF1 inh 6.5, RBBP9 inhibitor 1.5, ROMK mod 1.39, WT yeast gro inh -13.1 and KCC2 mod 0.795.
O=C(Nc1nnc(C2CC2)s1)C1COc2ccccc2O1 (stereo not drawn) was read as 14-3-3 Bad PPI -9.2, NCF1 inh -12.7, RBBP9 inhibitor -10.5, WT yeast gro inh -2.3 and KCC2 mod 0.996.

From PubChem
